In ChEMBL document CHEMBL4261484, “Design, synthesis and anticonvulsant-analgesic activity of new N-[(phenoxy)alkyl]- and N-[(phenoxy)ethoxyethyl]aminoalkanols” (Medchemcomm, 2017):
Active and inactive are the calls of the source.

Key:
Mus musculus [1] = assay: Anticonvulsant activity in mouse assessed as protection against maximal electroshock-induced seizures at 100 mg/kg, ip; assay type: functional, organism-based
How it was run: (§1)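 Mice dosed ip; maximal seizures induced by auricular electroshock (25 mA, 500 V, 50 Hz, 0.2 s). Endpoint: hind-limb tonic extension; animals without it scored protected. Read-out is number protected over number tested.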

Mus musculus [2] = assay: Anticonvulsant activity in mouse assessed as protection against maximal electroshock-induced seizures at 30 mg/kg, ip; assay type: functional, organism-based; how it was run: as §1
Mus musculus [3] = assay: Toxicity in mouse at 100 mg/kg, ip measured during maximal electroshock seizure test; assay type: organism-based; conditions: in vivo
Mus musculus [4] = assay: Neurotoxicity in mouse assessed as motor impairment at 30 mg/kg, ip measured for one min by rotarod test; assay type: toxicity, organism-based; conditions: in vivo, 1 min
How it was run: (§2)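 Mice trained on an accelerating rotarod, then tested at least 24 h later after ip pretreatment, on a rod turning at 10 rpm. Neurotoxicity was scored as failure to stay on the rod for one minute. Read-out is mice impaired over mice tested.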

Mus musculus [5] = assay: Toxicity in mouse at 30 mg/kg, ip measured during maximal electroshock seizure test; assay type: organism-based; conditions: in vivo
Mus musculus [6] = assay: Neurotoxicity in mouse assessed as motor impairment at 100 mg/kg, ip measured for one min by rotarod test; assay type: toxicity, organism-based; conditions: in vivo, 1 min; how it was run: as §2
Mus musculus [7] = assay: Anticonvulsant activity in mouse assessed as protection against maximal electroshock-induced seizures at 60 mg/kg, ip; assay type: functional, organism-based; how it was run: as §1
Mus musculus [8] = assay: Toxicity in mouse at 20 mg/kg, ip measured during maximal electroshock seizure test; assay type: organism-based; conditions: in vivo
Mus musculus [9] = assay: Toxicity in mouse at 15 mg/kg, ip measured during maximal electroshock seizure test; assay type: organism-based; conditions: in vivo
Mus musculus [10] = assay: Anticonvulsant activity in ip dosed mouse assessed as protection against maximal electroshock-induced seizures; assay type: functional
How it was run: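 Mice were dosed ip. Maximal seizures were induced by auricular electrodes (25 mA, 500 V, 50 Hz, 0.2 s). Absence of hind-limb tonic extension counted as protection. […] Motor impairment was scored on a 10 rpm rotarod, giving TD50 the same way.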

[11] = Neurotoxicity in ip dosed mouse assessed as motor impairment measured for one min by rotarod test; assay type: toxicity, organism-based; conditions: in vivo; how it was run: as §2
[12] = Protection index, ratio of TD50 for neurotoxicity in ip dosed mouse by rotarod test to ED50 for anticonvulsant activity in mouse by maximal electroshock seizure test; assay type: toxicity, organism-based; conditions: in vivo, read-out: Ratio TD50/ED50
Mus musculus [13] = assay: Anticonvulsant activity in mouse assessed as protection against maximal electroshock-induced seizures at 10 mg/kg, ip; assay type: functional, organism-based; how it was run: as §1
Mus musculus [14] = assay: Toxicity in mouse at 10 mg/kg, ip measured during maximal electroshock seizure test; assay type: organism-based; conditions: in vivo
Mus musculus [15] = assay: Anticonvulsant activity in mouse assessed as current strength required to induce tonic hind-limb extension in 50% of the animals at 20 mg/kg, ip by maximal electroshock seizure threshold test (reference value: 6.05 to 8.13 mA); assay type: functional
Mus musculus [16] = assay: Anticonvulsant activity in mouse assessed as increase in electroconvulsive threshold at 20 mg/kg, ip by maximal electroshock seizure threshold test relative to control; assay type: functional
Mus musculus [17] = assay: Anticonvulsant activity in mouse assessed as protection against subcutaneous pentylenetetrazole-induced seizures by measuring latency time of tonic seizures at 100 mg/kg, ip measured for 30 mins post pentylenetetrazole challenge at 0.5 hrs after compound dosing (reference value: 562.8 to 614.9 secs); assay type: functional
Mus musculus [18] = assay: Anticonvulsant activity in mouse assessed as protection against subcutaneous pentylenetetrazole-induced seizures by measuring latency time of tonic seizures at 30 mg/kg, ip measured for 30 mins post pentylenetetrazole challenge at 0.5 hrs after compound dosing (reference value: 562.8 to 614.9 secs); assay type: functional
Mus musculus [19] = assay: Anticonvulsant activity in mouse assessed as protection against subcutaneous pentylenetetrazole-induced seizures at 100 mg/kg, ip measured for 30 mins post pentylenetetrazole challenge at 0.5 hrs after compound dosing relative to control; assay type: functional
Mus musculus [20] = assay: Anticonvulsant activity in mouse assessed as protection against subcutaneous pentylenetetrazole-induced seizures at 30 mg/kg, ip measured for 30 mins post pentylenetetrazole challenge at 0.5 hrs after compound dosing relative to control; assay type: functional
Mus musculus [21] = assay: Analgesic activity in mouse assessed as decrease in time of paw licking during phase 1 at 32 mg/kg, ip measured for 5 mins by formalin test relative to control; assay type: functional; design: scale not given: the % may be the effect or the level left
How it was run: (§3)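 Formalin test in mice: 20 μL of 5% formalin injected intraplantarly into the right hind paw. Each mouse was observed alone in a glass beaker for 30 min. Time (s) spent licking or biting the injected paw was recorded at 0–5 min (acute phase) and 15–30 min (inflammatory phase).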

Mus musculus [22] = assay: Analgesic activity in mouse assessed as decrease in time of paw licking during phase 2 at 32 mg/kg, ip measured for 15 to 30 mins by formalin test relative to control; assay type: functional; design: scale not given: the % may be the effect or the level left; how it was run: as §3
Mus musculus [23] = assay: Toxicity in mouse assessed as effect on spontaneous activity at 32 mg/kg, ip measured for 30 mins by photoresistor actometer relative to control; assay type: organism-based; conditions: in vivo, 0.5 h
How it was run: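 Mice dosed ip; locomotor activity by photoresistor actometers counting light-beam interruptions. Each mouse was habituated 30 min in a cage, then crossings were counted over a 30 min session. Data are mean ± SEM and % change vs control; unpaired t test.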

Mus musculus [24] = assay: Neurotoxicity in mouse assessed as motor impairment by measuring time of escaping from chimney at 32 mg/kg, ip measured for 60 secs (reference value: 8.87 +/- 1.79 secs); assay type: toxicity, organism-based; conditions: in vivo, 1 min
How it was run: (§4)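 Mice dosed ip; trained, selected animals placed in a horizontal tube 25 cm long and 2.5 cm in diameter, then tube reversed so mice must climb out backward. Read-outs: escape time (s) ± SEM and % animals losing coordination versus control. Unpaired t test.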

Mus musculus [25] = assay: Neurotoxicity in mouse assessed as motor impairment by measuring loss of coordination at 32 mg/kg, ip measured for 60 secs by chimney test relative to control; assay type: toxicity, organism-based; conditions: in vivo, 1 min; how it was run: as §4
HepG2 [26] = assay: Cytotoxicity against human HepG2 cells assessed as effect on cell viability at 10 to 250 uM after 24 hrs by MTT assay; assay type: cell-based; conditions: hepg2, 24 h
How it was run: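 HepG2 cells grown in MEM with 10% FBS (37 °C, 5% CO2) and seeded at 1 × 10^4. After overnight culture, exposed to 10–250 μM for 24 h. MTT for 3 h, formazan dissolved, OD 570 nm. Viability is % of control ± SEM from three independent experiments.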

HepG2 [27] = assay: Cytotoxicity against human HepG2 cells assessed as effect on cell viability at 10 to 250 uM after 24 hrs by neutral red assay; assay type: cell-based; conditions: hepg2, 24 h
How it was run: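 HepG2 cells seeded at 5 × 10^4 per well, then after 24 h given medium with 10–250 μM for 24 h. Viability by neutral red staining, OD 570 nm. Results are % of control ± SEM, three independent experiments.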

[28] = Cytotoxicity against mouse CRL-2541 cells assessed as effect on cell viability at 10 to 250 uM after 24 hrs by MTT assay; assay type: cell-based
Mus musculus [29] = assay: Anticonvulsant activity in mouse assessed as protection against maximal electroshock-induced seizures at 20 mg/kg, ip; assay type: functional, organism-based; how it was run: as §1
Mus musculus [30] = assay: Toxicity in mouse at 25 mg/kg, ip measured during maximal electroshock seizure test; assay type: organism-based; conditions: in vivo

SMILES | Activity (Mus musculus [1]) | Activity (Mus musculus [3]) | Activity (Mus musculus [5]) | Activity (Mus musculus [6]) | ED50 (Mus musculus [10]) | further results
Cc1ccc(Cl)c(OCCOCCN2CCC(O)CC2)c1 | Active | Non-Toxic |  |  |  | Activity (Mus musculus [2]): inactive; Activity (Mus musculus [4]): Non-Toxic
CC[C@@H](CO)NCCCCOc1cc(C)ccc1Cl | Active | Non-Toxic | Non-Toxic | Toxic |  | Activity (Mus musculus [2]): inactive
Cc1cccc(Cl)c1OCCCCN[C@@H](C)CO |  |  |  | Toxic |  | 
Cc1ccc(Cl)c(OCCCCN[C@H](C)CO)c1 | Active | Non-Toxic | Non-Toxic | Toxic |  | Activity (Mus musculus [2]): inactive; Activity (Mus musculus [4]): Non-Toxic
Cc1cccc(C)c1OCCCCN[C@H]1CC[C@H](O)CC1 |  | Toxic |  |  |  | Activity (Mus musculus [7]): inactive
Cc1cccc(Cl)c1OCCOCCNC[C@H](O)c1ccccc1 |  |  |  | Toxic |  | 
Cc1cccc(Cl)c1OCCCCN[C@H]1CCCC[C@@H]1O.Cl (racemic) |  | Toxic |  | Toxic |  | 
Cc1cccc(Cl)c1OCCCCNC(C)CO (racemic) | Active | Non-Toxic |  |  | 19.1 mg/kg | Activity (Mus musculus [8]): Non-Toxic; Activity (Mus musculus [9]): Non-Toxic; TD50 at 1 min [11]: 45.7 mg/kg; selectivity ratio [12]: 2.4
Cc1ccc(Cl)c(OCCN[C@H]2CC[C@H](O)CC2)c1 |  |  |  | Toxic |  | 
Cc1cccc(C)c1OCC(C)N (stereo unspecified) [MEXILETINE] |  |  |  |  | 20 mg/kg | 
CCC(CO)NCCOCCOc1cc(C)ccc1Cl (racemic) | Active |  |  | Toxic |  | Activity (Mus musculus [4]): Non-Toxic
CC[C@H](CO)NCCCCOc1cc(C)ccc1Cl | Active | Non-Toxic | Non-Toxic | Toxic |  | Activity (Mus musculus [4]): Non-Toxic
Cc1ccc(OCCN[C@H]2CCCC[C@@H]2O)c(C)c1 (racemic) | Active | Non-Toxic |  |  | 31.8 mg/kg | Activity (Mus musculus [13]): inactive; Activity (Mus musculus [14]): Toxic; TD50 at 1 min [11]: 76.8 mg/kg; selectivity ratio [12]: 2.41; Activity (Mus musculus [15]): 9.33 mA; Activity (Mus musculus [16]): 23.9%; Time (Mus musculus [17]): 921 s; Time (Mus musculus [18]): 576.4 s; Activity (Mus musculus [19]): 57.71%; Activity (Mus musculus [20]): 2.42%; Activity (Mus musculus [21]): 18.55%; Activity (Mus musculus [22]): 46.16%; Activity (Mus musculus [23]): 8.2%; Time (Mus musculus [24]): 4.75 s; Activity (Mus musculus [25]): 0%; Activity (HepG2 [26]): Non-Toxic; Activity (HepG2 [27]): Non-Toxic; Activity [28]: Non-Toxic
Cc1ccc(Cl)c(OCCN2CCC(O)CC2)c1 | Active | Non-Toxic |  | Toxic |  | 
CC[C@@H](CO)NCCOc1c(C)cccc1C |  |  |  |  |  | selectivity ratio [12]: 4.55
CCC(O)CNCCOCCOc1cc(Cl)ccc1C (racemic) | Active | Non-Toxic | Non-Toxic | Toxic |  | Activity (Mus musculus [2]): inactive
CC(C)NCC(O)COc1cccc2ccccc12 (stereo unspecified) [PROPRANOLOL] |  |  |  |  | 15 mg/kg | 
Cc1cccc(C)c1OCCOCCNCC(O)c1ccccc1 (racemic) | Active | Non-Toxic |  |  | 13 mg/kg | Activity (Mus musculus [29]): Active; Activity (Mus musculus [14]): Non-Toxic; Activity (Mus musculus [8]): Non-Toxic; Activity (Mus musculus [9]): Non-Toxic; TD50 at 1 min [11]: 36 mg/kg; selectivity ratio [12]: 2.76
Cc1ccc(Cl)c(OCCCCNC(C)CO)c1 (racemic) | Active | Non-Toxic | Non-Toxic | Toxic |  | Activity (Mus musculus [2]): inactive; Activity (Mus musculus [4]): Non-Toxic
Cc1cccc(Cl)c1OCCCCN[C@H]1CC[C@H](O)CC1 | Active | Non-Toxic |  |  | 41.1 mg/kg | TD50 at 1 min [11]: 50 mg/kg; selectivity ratio [12]: 1.22
CCC(CO)NCCCCOc1cc(C)ccc1Cl (racemic) | Active | Non-Toxic | Non-Toxic | Toxic |  | Activity (Mus musculus [4]): Non-Toxic
Cc1cccc(C)c1OCCCCNCC(C)O (racemic) | Active | Non-Toxic | Non-Toxic |  | 27.1 mg/kg | Activity (Mus musculus [30]): Non-Toxic; TD50 at 1 min [11]: 43.3 mg/kg; selectivity ratio [12]: 1.6
